In test [1] the target is T1, C5a anaphylatoxin chemotactic receptor 1 (Homo sapiens, UniProt P21730).
T1 sequence (P21730 whole entry): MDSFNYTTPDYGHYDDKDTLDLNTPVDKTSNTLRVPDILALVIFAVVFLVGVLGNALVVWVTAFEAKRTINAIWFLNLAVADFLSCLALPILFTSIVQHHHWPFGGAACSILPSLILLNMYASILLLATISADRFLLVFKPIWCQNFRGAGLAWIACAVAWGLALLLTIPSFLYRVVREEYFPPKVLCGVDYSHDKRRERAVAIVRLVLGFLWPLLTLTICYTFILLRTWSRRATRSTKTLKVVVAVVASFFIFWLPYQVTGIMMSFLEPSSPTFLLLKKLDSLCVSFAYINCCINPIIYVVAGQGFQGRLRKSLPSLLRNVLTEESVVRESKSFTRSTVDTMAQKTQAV
Put plainly: Ability to inhibit binding of radiolabeled C5a anaphylatoxin to intact membrane bound receptor from human neutrophils. The gist of the method: (§1)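 Buffer was HBSS with 10 mM pMSF and 0.5% BSA, HEPES pH 7.2. Compounds were added from 1% aqueous DMSO. Filtration used polyethyleneimine-soaked GF filters, read by gamma counting. Nonspecific binding was set with ≥20 ng unlabeled C5a. IC50 came from a four-parameter logistic fit.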

Test [2] is filed under the species Homo sapiens. The test can be described thus: Compound was tested for the inhibition of C5a- induced human neutrophil activation. It counts as functional. Summed up: (§2)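 Freshly isolated human PMN (Ficoll-Hypaque, erythrocytes lysed with NH4Cl/EDTA/KHCO3), 4×10^5/mL in HBSS. Preincubated with compound or 1% aqueous DMSO 20 min at 37 °C, then cytochalasin B (5 μg/mL final) 5 min. Stimulated 5 min at 37 °C with C5a or fMLF, or no stimulus for nonspecific release. MPO read with dimethoxybenzidine/H2O2 at pH 6.0, azide-quenched at 2 min, A450. Duplicate or triplicate.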

The target of test [3] is T1, C5a anaphylatoxin chemotactic receptor 1. The test can be described thus: Compound was tested for its ability to inhibit binding of radiolabeled C5a anaphylatoxin chemotactic receptor to intact membrane bound receptor from human neutrophils.; insoluble. The gist of the method:
as §1

The species named for test [4] is Homo sapiens. The test can be described thus: Compound was tested for the inhibition of fMLF- induced human neutrophil activation. It counts as functional. The gist of the method: as §2
The target of test [5] is T2, Myeloperoxidase (Homo sapiens, UniProt P05164).
T2 sequence (P05164 whole entry): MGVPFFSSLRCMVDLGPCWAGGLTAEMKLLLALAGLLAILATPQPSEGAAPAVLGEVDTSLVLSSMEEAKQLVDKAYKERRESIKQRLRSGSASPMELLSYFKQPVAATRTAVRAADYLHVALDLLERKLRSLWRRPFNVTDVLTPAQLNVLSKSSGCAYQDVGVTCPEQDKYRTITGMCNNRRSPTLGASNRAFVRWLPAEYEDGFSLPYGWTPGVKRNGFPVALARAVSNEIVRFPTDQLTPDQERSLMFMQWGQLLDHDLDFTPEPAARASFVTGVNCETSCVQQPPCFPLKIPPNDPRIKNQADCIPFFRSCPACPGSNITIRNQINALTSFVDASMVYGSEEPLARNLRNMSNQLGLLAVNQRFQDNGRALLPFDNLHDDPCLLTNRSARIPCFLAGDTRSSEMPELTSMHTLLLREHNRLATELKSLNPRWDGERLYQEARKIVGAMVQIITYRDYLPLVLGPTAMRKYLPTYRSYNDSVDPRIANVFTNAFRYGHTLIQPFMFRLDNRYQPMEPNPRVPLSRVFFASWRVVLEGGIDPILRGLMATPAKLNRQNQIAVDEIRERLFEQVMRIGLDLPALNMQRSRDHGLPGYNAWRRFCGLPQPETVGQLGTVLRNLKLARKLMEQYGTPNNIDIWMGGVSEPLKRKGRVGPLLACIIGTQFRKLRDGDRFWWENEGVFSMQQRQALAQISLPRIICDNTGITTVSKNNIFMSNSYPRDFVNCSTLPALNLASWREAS
The test can be described thus: Compound was tested for the induction of nonspecific myeloperoxidase (MPO) release. In kind it is functional. The gist of the method:
as §2

As usually defined, the IC50 is the point on the concentration scale where inhibition reaches its midpoint. A low value points to greater potency in that assay. What is called EC50 is the concentration that produces a half-maximal response. A high value points to weaker potency.

SMILES strings stand for the structures. ≈ marks a conversion by molar mass, not a printed value.

As to `Cc1cc(N)c2cc(NC(=O)C(=O)Nc3ccc4nc(C)cc(N)c4c3)ccc2n1`, the IC50 in test [1] was 4.99 µM. Besides, the EC50 in test [2] came to 4 µg/mL (≈ 9.99 µM).
Regarding `Cc1cc(N)c2cc(N)ccc2n1`, the IC50 in test [1] is over 577 µM.
In the case of `Cc1cc(N)c2cc(C(=O)NCc3ccccc3)ccc2n1`, in test [1], the IC50 was over 343 µM.
Same read-out and setting: for `Cc1cc(N)c2cc(NC(=O)c3ccccc3)ccc2n1` the value was over 361 µM.
Same read-out and setting: for `Cc1cc(NCc2ccccc2)c2cc(NC(=O)C(=O)Nc3ccc4nc(C)cc(NCc5ccccc5)c4c3)ccc2n1` the value was over 86.1 µM; for `CCCCCCCC(=O)Nc1ccc2nc(C)cc(N)c2c1`, 100 µM.
Still for that read-out and setting: to `Cc1cc(N)c2cc(NC(=O)CCCCCCCCC(=O)Nc3ccc4nc(C)cc(N)c4c3)ccc2n1` belongs over 97.5 µM; to `Cc1cc(N)c2cc(NC(=O)c3ccc4ccccc4c3)ccc2n1`, 91.6 µM; to `CCCC(=O)Nc1ccc2nc(C)cc(N)c2c1`, over 411 µM.
In the case of `COc1cc(C)nc2ccc(NC(=O)/C=C/c3ccccc3Cl)cc12`, the IC50 in test [1] is over 142 µM.
For the compound `Cc1cc(NCc2ccccc2)c2cc(NC(=O)/C=C/c3ccccc3C(F)(F)F)ccc2n1`, the IC50 in test [1] is over 217 µM.
Compound `Cc1ccc2cc(NC(=O)Nc3ccc4nc(C)ccc4c3)ccc2n1` came in with an IC50 in test [1] of over 146 µM.
As for `Cc1cc(NCc2ccccc2)c2cc(N)ccc2n1`, the half-maximal inhibitory concentration (IC50) in test [1] is over 380 µM.
Regarding `Cc1cc(N)c2cc(NC(=O)/C=C/c3c(F)c(F)c(F)c(F)c3F)ccc2n1`, the IC50 result in test [3] is “Not Active”.
For the compound `Cc1cc(NCc2ccccc2)c2cc(NC(=O)/C=C/c3ccccc3Cl)ccc2n1`, the EC50 in test [4] was under 3 µg/mL; in test [5], 11.7 µM; in test [2] it was under 3 µg/mL. Moreover, in test [1], the IC50 is over 234 µM.
Turning to `Cc1cc(N)c2cc(NC(=O)CCCCC(=O)Nc3ccc4nc(C)cc(N)c4c3)ccc2n1`, the IC50 in test [1] is over 110 µM.
On the same count and under the same terms, to `Cc1cc(N)c2cc(NC(=O)CC(=O)Nc3ccc4nc(C)cc(N)c4c3)ccc2n1` belongs 43.4 µM; to `Cc1cc(N)c2cc(NC(=O)/C=C/c3ccccc3)ccc2n1`, 98.9 µM.
`Cc1cc(N)c2cc(NC(=O)Nc3ccc4nc(C)cc(N)c4c3)ccc2n1` [AMINOQUINURIDE]: the IC50 in test [1] is 8.86 µM. In addition, a half-maximal response in test [2] (EC50) required 15 µg/mL (≈ 40.3 µM).
On to `Cc1cc(N)c2cc(NC(=O)/C=C/c3ccccc3C(F)(F)F)ccc2n1`, for which the EC50 in test [4] and in test [2] was 4 µg/mL (≈ 10.8 µM) throughout. The IC50 in test [1] was 24.2 µM.
With `CCCCCCCCNc1cc(C)nc2ccc(NC(=O)/C=C/c3ccccc3Cl)cc12`, the IC50 in test [1] is over 222 µM.
Same read-out and setting: for `CCCCCCCCNC(=O)c1ccc2nc(C)cc(N)c2c1` the value was over 319 µM; for `Cc1cc(N)c2cc(NC(=O)/C=C/c3ccc(C(F)(F)F)cc3)ccc2n1`, 18.8 µM.
Same read-out and setting: for `Cc1cc(N)c2cc(NC(=O)/C=C/c3cccc(C(F)(F)F)c3)ccc2n1` the value was 10.8 µM; for `Cc1cc(N)c2cc(NC(=O)CCc3ccccc3)ccc2n1`, over 327 µM.
Take `Cc1cc(N)c2cc(NC(=O)/C=C/c3ccccc3Cl)ccc2n1`: the values for the EC50 in test [4] and in test [2] were 5 µg/mL (≈ 14.8 µM) and 4 µg/mL (≈ 11.8 µM), respectively. Also, in test [1], the IC50 was 35.5 µM.
The like results for `Cc1cc(N)c2cc(NC(=O)/C=C/c3c(Cl)cccc3Cl)ccc2n1` were, in that order, 4 µg/mL (≈ 10.7 µM), 4 µg/mL (≈ 10.7 µM) and 21.5 µM.
